The values below come from ChEMBL document CHEMBL4680114, “Optimization of Potent and Selective Ataxia Telangiectasia-Mutated Inhibitors Suitable for a Proof-of-Concept Study in Huntington's Disease Models” (J Med Chem, 2019).

A short description of data set [1]: Kinetic solubility in pH 7.4 PBS buffer by LC-UV assay. The settings on record: read-out: Kinetic_solubility. Format: physicochemical. Put shortly: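 Compound from a 10 mM DMSO stock diluted to a nominal 200 µM in 0.1 M potassium phosphate/0.8% NaCl pH 7.4 (2% DMSO final), n=2. Shaken 2 h at room temperature, then filtered. Filtrate quantified by LC-UV against 200 µM and 10 µM DMSO standards, with MS peak confirmation.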

A short description of data set [2]: Unbound brain-to-plasma concentration ratio in C57BL/6J mouse at 3 mg/kg, iv administered as single dose by LC-MS/MS analysis. Format: ADME, organism-based. The conditions noted are these: brain and plasma, read-out: K(p,uu,brain).
Data set [3] is described as follows: Volume of distribution at steady state in C57BL/6J mouse at 3 mg/kg, iv administered as single dose by LC-MS/MS analysis. The class given is ADME, organism-based. The conditions noted are these: in vivo, read-out: Vdss. Put shortly:
(§1)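 Male mice given a single iv dose of 3 mg/kg in 10:50:40 DMSO:PEG400:H2O (5 mL/kg). Plasma (cardiac puncture) and brain collected, n=3 per time point, and measured by LC-MS/MS. Non-compartmental parameters from mean concentrations, with C0 back-extrapolated; AUC by linear trapezoidal method, dose-normalised.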

The nature of data set [4]: AUC/dose in C57BL/6J mouse plasma at 3 mg/kg, iv administered as single dose by LC-MS/MS analysis. The settings on record: in vivo. Format: ADME, organism-based. Put shortly: (§2)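 Male C57BL/6 mice, single intravenous dose as solution in 10:50:40 DMSO:PEG400:H2O (5 mL/kg). Plasma by cardiac puncture and brain collected at set times, n=3 per time point. LC-MS/MS quantitation with diclofenac IS. Composite non-compartmental parameters from mean concentrations; C0 back-extrapolated from first two points; kel from at least last three concentrations; AUC dose-normalized.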

A short description of data set [5]: Ratio of AUC/dose in brain to plasma of C57BL/6J mouse at 3 mg/kg, iv administered as single dose by LC-MS/MS analysis. Format: ADME, organism-based. The conditions noted are these: brain and plasma, read-out: BPR. Put shortly:
as §1

Data set [6] in a line: AUC/dose in C57BL/6J mouse brain at 3 mg/kg, iv administered as single dose by LC-MS/MS analysis. The class given is ADME, organism-based. The settings on record: in vivo. Put shortly:
as §2

Data set [7] in a line: Distribution coefficient, logD of compound at pH 7.4. The class given is physicochemical. The conditions noted are these: octanol/water.

Values after ≈ are worked out from the molar mass of the structure shown.

For `O=c1cc(-c2cccc3c2Sc2ccc(OC4CCOCC4)cc2C3)oc(N2CCOCC2)c1`, the solubility kinetic in data set [1] came to 10 µg/mL (≈ 20.9 µM).

Turning to `C[C@H](COc1ccc2c(c1)Cc1cccc(-c3cc(=O)cc(N4CCOCC4)o3)c1S2)N1CCOCC1`, the solubility kinetic in data set [1] was 13 µg/mL (≈ 25 µM).

On to `O=c1cc(-c2cccc3c2Sc2ccc(OCCN4CCC(F)(F)CC4)cc2C3)oc(N2CCOCC2)c1`, for which the solubility kinetic in data set [1] was found to be 3 µg/mL (≈ 5.55 µM).

In the case of `O=c1cc(-c2cccc3c2Sc2ccc(O[C@@H]4CCN(CC(F)F)C4)cc2C3)oc(N2CCOCC2)c1`, the Kp uu in data set [2] was 0.05. The Vd in data set [3] came out at 2.6 L/kg. Besides, the AUC/dose in data set [4] was found to be 1600 nM·kg·h/mg; in data set [6], 380 nM·kg·h/mg. Moreover, in data set [5], the Kp came out at 0.2. In addition, the solubility kinetic in data set [1] is 7 µg/mL (≈ 13.3 µM).

`CC(C)(O)C1CCN(CCOc2ccc3c(c2)Cc2cccc(-c4cc(=O)cc(N5CCOCC5)o4)c2S3)CC1`: the Kp uu in data set [2] turned out to be 0.05. For the same compound, the Vd in data set [3] is 4.2 L/kg. The AUC/dose is 950 nM·kg·h/mg in data set [4] and 120 nM·kg·h/mg in data set [6]. For the same compound, in data set [5], the Kp turned out to be 0.1. Also, the solubility kinetic in data set [1] was determined as 101 µg/mL (≈ 179 µM).

As for `O=C(CN1CCCC1)Nc1ccc2c(c1)Cc1cccc(-c3cc(=O)cc(N4CCOCC4)o3)c1S2`, in data set [1], the solubility kinetic was found to be 81 µg/mL (≈ 161 µM).

For the compound `O=C(Nc1ccc2c(c1)Cc1cccc(-c3cc(=O)cc(N4CCOCC4)o3)c1S2)C1CC1`, in data set [1], the solubility kinetic is 5 µg/mL (≈ 10.9 µM).

In the case of `C[C@H](CN1CCOCC1)Oc1ccc2c(c1)Cc1cccc(-c3cc(=O)cc(N4CCOCC4)o3)c1S2`, in data set [1], the solubility kinetic was found to be 49 µg/mL (≈ 94.1 µM).

Regarding `O=c1cc(-c2cccc3c2Sc2ccc(OCC4CCOCC4)cc2C3)oc(N2CCOCC2)c1`, in data set [1], the solubility kinetic is less than 2 µg/mL.

As for `O=c1cc(-c2cccc3c2Sc2ccc(OCCN4C[C@H]5C[C@@H]4CO5)cc2C3)oc(N2CCOCC2)c1` (relative stereo), the solubility kinetic in data set [1] amounted to 82 µg/mL (≈ 158 µM).

As for `C[C@@H]1CN(CC(=O)Nc2ccc3c(c2)Cc2cccc(-c4cc(=O)cc(N5CCOCC5)o4)c2S3)C[C@H](C)O1`, the pH-dependent lipophilicity (logD) (commonly lipophilicity at a set pH, counting ionised and neutral species) in data set [7] amounted to 4.5. Besides, the solubility kinetic in data set [1] came to 46 µg/mL (≈ 84 µM).

Turning to `C[C@@H](COc1ccc2c(c1)Cc1cccc(-c3cc(=O)cc(N4CCOCC4)o3)c1S2)N1CCOCC1`, the solubility kinetic in data set [1] stood at 9 µg/mL (≈ 17.3 µM).

With `O=c1cc(-c2cccc3c2Sc2ccc(OC4CN(CC(F)F)C4)cc2C3)oc(N2CCOCC2)c1`, the solubility kinetic in data set [1] was found to be 12 µg/mL (≈ 23.4 µM).

With `O=c1cc(-c2cccc3c2Sc2ccc(OCCN4CCC(F)(F)C4)cc2C3)oc(N2CCOCC2)c1`, the solubility kinetic in data set [1] amounted to 3 µg/mL (≈ 5.7 µM).

As for `COC[C@@H](C)Oc1ccc2c(c1)Cc1cccc(-c3cc(=O)cc(N4CCOCC4)o3)c1S2`, in data set [2], the Kp uu was 0.14. The Vd in data set [3] came out at 1.9 L/kg. In addition, the AUC/dose in data set [4] stood at 1600 nM·kg·h/mg; in data set [6], 680 nM·kg·h/mg. Moreover, the Kp in data set [5] is 0.4. In addition, in data set [1], the solubility kinetic was determined as 22 µg/mL (≈ 47.3 µM).

As to `C[C@@H]1CN(C[C@H](C)Oc2ccc3c(c2)Cc2cccc(-c4cc(=O)cc(N5CCOCC5)o4)c2S3)C[C@H](C)O1`, the solubility kinetic in data set [1] is 27 µg/mL (≈ 49.2 µM).

Turning to `COc1ccc2c(c1)C(C)(C)c1cccc(-c3cc(=O)cc(N4CCOCC4)o3)c1S2`, the solubility kinetic in data set [1] worked out at 5 µg/mL (≈ 11.5 µM).

For `C[C@@H](CN1CCOCC1)Oc1ccc2c(c1)Cc1cccc(-c3cc(=O)cc(N4CCOCC4)o3)c1S2`, the solubility kinetic in data set [1] worked out at 56 µg/mL (≈ 108 µM).

Consider `C[C@H](O)COc1ccc2c(c1)Cc1cccc(-c3cc(=O)cc(N4CCOCC4)o3)c1S2`, for which the solubility kinetic in data set [1] worked out at 30 µg/mL (≈ 66.4 µM).

`COC[C@H]1c2cc(OC)ccc2Sc2c(-c3cc(=O)cc(N4CCOCC4)o3)cccc21`: the Kp uu in data set [2] worked out at 0.18. The Vd in data set [3] turned out to be 3 L/kg. Besides, the results for the AUC/dose in data set [4] and in data set [6] were 960 nM·kg·h/mg and 430 nM·kg·h/mg, respectively. For the same compound, the Kp in data set [5] amounted to 0.4. Besides, the solubility kinetic in data set [1] is 67 µg/mL (≈ 148 µM).

With `O=c1cc(-c2cccc3c2Sc2ccc(OCCN4CC(F)C4)cc2C3)oc(N2CCOCC2)c1`, the solubility kinetic in data set [1] stood at 46 µg/mL (≈ 93 µM).

On to `CN1CC[C@@H](Oc2ccc3c(c2)Cc2cccc(-c4cc(=O)cc(N5CCOCC5)o4)c2S3)C1`, for which the solubility kinetic in data set [1] was found to be 84 µg/mL (≈ 176 µM).

Take `C[C@@H](CN1CCOC2(CC2)C1)Oc1ccc2c(c1)Cc1cccc(-c3cc(=O)cc(N4CCOCC4)o3)c1S2`: in data set [1], the solubility kinetic is 26 µg/mL (≈ 47.6 µM).

For the compound `C[C@@H]1CN([C@H](C)COc2ccc3c(c2)Cc2cccc(-c4cc(=O)cc(N5CCOCC5)o4)c2S3)C[C@H](C)O1`, the solubility kinetic in data set [1] worked out at 24 µg/mL (≈ 43.7 µM).

In the case of `C[C@@H]1CN(CCOc2ccc3c(c2)Cc2cccc(-c4cc(=O)cc(N5CCOCC5)o4)c2S3)C[C@H](C)O1`, the solubility kinetic in data set [1] is 42.5 µg/mL (≈ 79.5 µM).

As to `COc1ccc2c(c1)C1(CCOCC1)c1cccc(-c3cc(=O)cc(N4CCOCC4)o3)c1S2`, the Kp uu in data set [2] worked out at 0.12. The Vd in data set [3] came out at 3 L/kg. The AUC/dose in data set [4] was 1500 nM·kg·h/mg; in data set [6], 700 nM·kg·h/mg. The Kp in data set [5] was 0.5. Besides, in data set [1], the solubility kinetic turned out to be 33 µg/mL (≈ 69.1 µM).

With `O=c1cc(-c2cccc3c2Sc2ccc(OCCN4CCCC45CCOC5)cc2C3)oc(N2CCOCC2)c1` (stereo not given), the solubility kinetic in data set [1] came to 47 µg/mL (≈ 86 µM).

With `CC(=O)N(C)c1ccc2c(c1)Cc1cccc(-c3cc(=O)cc(N4CCOCC4)o3)c1S2`, the solubility kinetic in data set [1] was found to be 77 µg/mL (≈ 172 µM).

As to `CC(=O)Nc1ccc2c(c1)Cc1cccc(-c3cc(=O)cc(N4CCOCC4)o3)c1S2`, in data set [1], the solubility kinetic is 34 µg/mL (≈ 78.2 µM).

For the compound `CC1(CNc2ccc3c(c2)Cc2cccc(-c4cc(=O)cc(N5CCOCC5)o4)c2S3)COC1`, the solubility kinetic in data set [1] amounted to 14 µg/mL (≈ 29.4 µM).

As for `C[C@@H](CN1CCOCC12COC2)Oc1ccc2c(c1)Cc1cccc(-c3cc(=O)cc(N4CCOCC4)o3)c1S2`, in data set [1], the solubility kinetic turned out to be 29 µg/mL (≈ 51.5 µM).

As to `CO[C@@H](C)COc1ccc2c(c1)Cc1cccc(-c3cc(=O)cc(N4CCOCC4)o3)c1S2`, the solubility kinetic in data set [1] worked out at 14 µg/mL (≈ 30.1 µM).

For the compound `O=c1cc(-c2cccc3c2Sc2ccc(OC4COC4)cc2C3)oc(N2CCOCC2)c1`, the Kp uu in data set [2] turned out to be 0.07. In addition, in data set [3], the Vd is 1.6 L/kg. In addition, the AUC/dose in data set [4] worked out at 1900 nM·kg·h/mg; in data set [6], 450 nM·kg·h/mg. Further, the Kp in data set [5] was 0.2. In addition, in data set [1], the solubility kinetic came to 25 µg/mL (≈ 55.6 µM).

Regarding `COC[C@@H]1c2cc(OC)ccc2Sc2c(-c3cc(=O)cc(N4CCOCC4)o3)cccc21`, the solubility kinetic in data set [1] was found to be 64 µg/mL (≈ 142 µM).

In the case of `CN1CCN(CCOc2ccc3c(c2)Cc2cccc(-c4cc(=O)cc(N5CCOCC5)o4)c2S3)CC1`, in data set [1], the solubility kinetic was found to be 92 µg/mL (≈ 177 µM).

Take `C[C@H](CN1C[C@@H](C)O[C@@H](C)C1)Oc1ccc2c(c1)Cc1cccc(-c3cc(=O)cc(N4CCOCC4)o3)c1S2`: in data set [2], the Kp uu amounted to 0.03. Further, in data set [3], the Vd stood at 2.3 L/kg. For the same compound, the figures for the AUC/dose in data set [4] and in data set [6] were 1100 nM·kg·h/mg and 110 nM·kg·h/mg, respectively. For the same compound, the Kp in data set [5] worked out at 0.1. Further, in data set [1], the solubility kinetic was 30 µg/mL (≈ 54.7 µM).

Turning to `C[C@@H](CN1CCCC12COC2)Oc1ccc2c(c1)Cc1cccc(-c3cc(=O)cc(N4CCOCC4)o3)c1S2`, the solubility kinetic in data set [1] is 21 µg/mL (≈ 38.4 µM).

Turning to `CCN1CC(Oc2ccc3c(c2)Cc2cccc(-c4cc(=O)cc(N5CCOCC5)o4)c2S3)C1`, the solubility kinetic in data set [1] came to 89 µg/mL (≈ 187 µM).

In the case of `C[C@@H](CN1C[C@H]2C[C@@H]1CO2)Oc1ccc2c(c1)Cc1cccc(-c3cc(=O)cc(N4CCOCC4)o3)c1S2`, the solubility kinetic in data set [1] was found to be 89 µg/mL (≈ 167 µM).
